The source made the active and inactive calls. The calls are words filed in the database; no cut-off is given here.
What was measured:
[1] = molecular target: Histone deacetylase 7 (Homo sapiens) (UniProt Q8WUI4); experiment: Inhibition of HDAC7 (unknown origin) using Fluor de Lys substrate by fluorescence assay relative to control
Summary of the method: (§1)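 Recombinant HDAC isoform assays run by a contract lab. Compounds in DMSO, 10-dose IC50 mode, 3-fold serial dilution from 50 μM. Duplicate runs; IC50 from curve fitting.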

HOP-92 = experiment: Growth inhibition of human HOP92 cells assessed as cell growth inhibition at 10 uM incubated for 48 hrs by sulforhodamine B assay; assay type: functional; details: HOP-92, 48 h, read-out: GI
Histone deacetylase 2 = Histone deacetylase 2 (Homo sapiens, UniProt Q92769); experiment: Inhibition of HDAC2 (unknown origin) using Fluor de Lys substrate by fluorescence assay relative to control; summary of the method: as §1
Histone deacetylase 2, sequence (Q92769 whole entry): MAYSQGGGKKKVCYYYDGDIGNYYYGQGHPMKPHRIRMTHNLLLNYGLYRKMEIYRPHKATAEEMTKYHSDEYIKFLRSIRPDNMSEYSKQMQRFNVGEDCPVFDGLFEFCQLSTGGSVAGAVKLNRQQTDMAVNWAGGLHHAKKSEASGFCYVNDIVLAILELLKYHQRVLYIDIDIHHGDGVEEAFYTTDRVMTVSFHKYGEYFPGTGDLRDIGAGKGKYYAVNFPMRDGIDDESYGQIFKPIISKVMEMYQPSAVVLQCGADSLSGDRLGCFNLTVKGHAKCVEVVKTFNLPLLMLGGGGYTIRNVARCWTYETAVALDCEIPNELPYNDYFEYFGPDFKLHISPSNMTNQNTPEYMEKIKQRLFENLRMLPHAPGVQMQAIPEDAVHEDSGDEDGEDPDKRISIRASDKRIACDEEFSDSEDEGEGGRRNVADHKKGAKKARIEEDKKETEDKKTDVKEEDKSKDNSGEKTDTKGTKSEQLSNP

PC-3 = experiment: Growth inhibition of human PC3 cells assessed as cell growth inhibition at 10 uM incubated for 48 hrs by sulforhodamine B assay; assay type: functional; details: PC-3, 48 h, read-out: GI
[2] = Metabolic stability in dog liver microsomes assessed as half life at 1 uM preincubated for 10 mins followed by NADPH addition measured upto 60 mins by LC-MS/MS analysis; assay type: ADME, Canis lupus familiaris, Microsome
Summary of the method: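 Liver microsomes from male SD rat, dog or human at 0.5 mg/mL in 100 mM potassium phosphate pH 7.4 with 1 μM compound. Prewarmed 37 °C 10 min, started with 1 mM NADPH. Stopped at 0, 5, 10, 20, 40, 60 min with cold methanol containing glibenclamide internal standard; supernatant by LC–MS/MS; T1/2 and CLint derived.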

SK-MEL-5 = experiment: Growth inhibition of human SK-MEL-5 cells assessed as cell growth inhibition at 10 uM incubated for 48 hrs by sulforhodamine B assay; assay type: functional; details: SK-MEL-5, 48 h, read-out: GI
SNB-19 = experiment: Growth inhibition of human SNB19 cells assessed as cell growth inhibition at 10 uM incubated for 48 hrs by sulforhodamine B assay; assay type: functional; details: SNB-19, 48 h, read-out: GI
IGROV-1 = experiment: Growth inhibition of human IGROV1 cells assessed as cell growth inhibition at 10 uM incubated for 48 hrs by sulforhodamine B assay; assay type: functional; details: IGROV-1, 48 h, read-out: GI
SF-539 = experiment: Growth inhibition of human SF539 cells assessed as cell growth inhibition at 10 uM incubated for 48 hrs by sulforhodamine B assay; assay type: functional; details: SF-539, 48 h, read-out: GI
HCT-15 = experiment: Growth inhibition of human HCT15 cells assessed as cell growth inhibition at 10 uM incubated for 48 hrs by sulforhodamine B assay; assay type: functional; details: HCT-15, 48 h, read-out: GI
[3] = Volume of distribution at steady state in Sprague-Dawley rat at 1 mg/kg, iv by LC-MS/MS analysis; assay type: ADME, organism-based; details: in vivo, read-out: Vdss
Summary of the method: (§2)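 Male SD rats (199-214 g), three per route, single dose 1 mg/kg iv or 10 mg/kg po. Jugular blood (~200 μL) into heparinized tubes at set times; plasma by centrifugation, protein precipitation with acetonitrile containing verapamil and glibenclamide; drug measured by LC-MS/MS.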

MOLT-4 = experiment: Growth inhibition of human MOLT4 cells assessed as cell growth inhibition at 10 uM incubated for 48 hrs by sulforhodamine B assay; assay type: functional; details: MOLT-4, 48 h, read-out: GI
HL-60(TB) = experiment: Growth inhibition of human HL-60(TB) cells assessed as cell growth inhibition at 10 uM incubated for 48 hrs by sulforhodamine B assay; assay type: functional; details: HL-60, 48 h, read-out: GI
BT-549 = experiment: Growth inhibition of human BT549 cells assessed as cell growth inhibition at 10 uM incubated for 48 hrs by sulforhodamine B assay; assay type: functional; details: BT-549, 48 h, read-out: GI
NCI-H460 = experiment: Growth inhibition of human NCI-H460 assessed as cell growth inhibition at 10 uM incubated for 48 hrs by sulforhodamine B assay; assay type: functional; details: NCI-H460, 48 h, read-out: GI
NCI/ADR-RES = experiment: Growth inhibition of human NCI/ADR-RES cells assessed as cell growth inhibition at 10 uM incubated for 48 hrs by sulforhodamine B assay; assay type: functional; details: read-out: GI
HL-60 = experiment: Antiproliferative activity against human HL60 assessed as reduction in cell viability measured after 72 hrs using alamar blue based fluorescence method; assay type: functional; details: HL-60, 72 h
Summary of the method: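 Leukemia lines grown in IMDM with penicillin/streptomycin, HL-60 with 20% FBS and K562 with 10% FBS, at 37 °C, 5% CO2. Cells in 96-well plates exposed to drug for 72 h. Alamar blue (1 mM solution) added for 5–6 h, fluorescence read at 530/590 nm.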

[4] = molecular target: Class 1 histone deacetylase (Homo sapiens) (UniProt Q13547+O15379+Q92769+Q9BY41); experiment: Inhibition of class I HDAC in human MCF7 cells assessed as increase in cellular histone H3 acetylation levels incubated for 24 hrs by Western blot; assay type: cell-based
Class 1 histone deacetylase (Homo sapiens), sequence (O15379 whole entry, looked up): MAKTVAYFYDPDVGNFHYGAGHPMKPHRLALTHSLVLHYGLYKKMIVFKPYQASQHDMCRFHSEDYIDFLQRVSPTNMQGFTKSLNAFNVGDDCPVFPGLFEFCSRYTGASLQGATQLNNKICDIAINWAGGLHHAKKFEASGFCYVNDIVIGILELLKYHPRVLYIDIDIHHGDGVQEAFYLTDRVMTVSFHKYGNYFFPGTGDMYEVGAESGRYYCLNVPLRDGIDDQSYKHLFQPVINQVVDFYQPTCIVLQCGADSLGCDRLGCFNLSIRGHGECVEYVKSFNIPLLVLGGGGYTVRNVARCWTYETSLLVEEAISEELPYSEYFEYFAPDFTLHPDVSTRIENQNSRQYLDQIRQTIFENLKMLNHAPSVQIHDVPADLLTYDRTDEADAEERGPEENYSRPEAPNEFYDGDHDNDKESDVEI
Class 1 histone deacetylase (Homo sapiens), sequence (Q13547 whole entry, looked up): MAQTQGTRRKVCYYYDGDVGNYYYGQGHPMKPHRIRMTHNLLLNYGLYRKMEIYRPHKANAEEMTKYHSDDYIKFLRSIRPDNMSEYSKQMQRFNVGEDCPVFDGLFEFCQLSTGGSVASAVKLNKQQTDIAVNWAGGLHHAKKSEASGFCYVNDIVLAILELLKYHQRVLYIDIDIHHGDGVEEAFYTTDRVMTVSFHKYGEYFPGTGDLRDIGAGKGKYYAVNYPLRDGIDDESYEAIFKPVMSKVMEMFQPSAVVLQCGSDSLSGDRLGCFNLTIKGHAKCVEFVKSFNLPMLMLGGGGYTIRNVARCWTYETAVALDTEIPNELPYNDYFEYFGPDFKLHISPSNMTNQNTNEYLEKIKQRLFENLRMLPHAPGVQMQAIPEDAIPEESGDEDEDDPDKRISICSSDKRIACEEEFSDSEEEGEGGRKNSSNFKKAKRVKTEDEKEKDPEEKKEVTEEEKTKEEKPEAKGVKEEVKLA
Class 1 histone deacetylase (Homo sapiens), sequence (Q92769 whole entry, looked up): as the sequence (Q92769 whole entry) above
Class 1 histone deacetylase (Homo sapiens), sequence (Q9BY41 whole entry, looked up): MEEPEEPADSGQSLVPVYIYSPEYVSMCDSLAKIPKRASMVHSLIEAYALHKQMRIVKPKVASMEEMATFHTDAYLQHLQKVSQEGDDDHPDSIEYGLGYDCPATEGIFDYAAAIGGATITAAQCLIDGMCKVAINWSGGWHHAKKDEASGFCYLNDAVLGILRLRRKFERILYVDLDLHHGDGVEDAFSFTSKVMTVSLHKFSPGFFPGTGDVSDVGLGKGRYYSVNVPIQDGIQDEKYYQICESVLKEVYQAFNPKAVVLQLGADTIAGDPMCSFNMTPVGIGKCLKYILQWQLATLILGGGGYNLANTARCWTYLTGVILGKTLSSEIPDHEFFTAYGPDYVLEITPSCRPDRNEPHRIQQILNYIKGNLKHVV
Summary of the method: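 MCF-7 cells (1×10^6) seeded overnight, treated 24 h at 0.25, 2.5 or 25 μM. Lysed with protease inhibitor (EDTA-free); 30 µg total protein run on SDS-PAGE, blotted to nitrocellulose, probed for acetyl-H3, ECL detection.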

[5] = AUC (0 to t) in Sprague-Dawley rat at 1 mg/kg, iv by LC-MS/MS analysis; assay type: ADME, organism-based; details: in vivo
KM12 = experiment: Growth inhibition of human KM12 cells assessed as cell growth inhibition at 10 uM incubated for 48 hrs by sulforhodamine B assay; assay type: functional; details: KM12, 48 h, read-out: GI
SR = experiment: Growth inhibition of human SR cells assessed as cell growth inhibition at 10 uM incubated for 48 hrs by sulforhodamine B assay; assay type: functional; details: read-out: GI
Homo sapiens = organism: Homo sapiens; experiment: Selectivity index, ratio of IC50 of HDCA11 (unknown origin) to IC50 of HDCA1 (unknown origin)
COLO 205 = experiment: Growth inhibition of human COLO205 cells assessed as cell growth inhibition at 10 uM incubated for 48 hrs by sulforhodamine B assay; assay type: functional; details: COLO 205, 48 h, read-out: GI
ACHN = experiment: Growth inhibition of human ACHN cells assessed as cell growth inhibition at 10 uM incubated for 48 hrs by sulforhodamine B assay; assay type: functional; details: read-out: GI
[6] = Terminal half life in Sprague-Dawley rat at 10 mg/kg, po by LC-MS/MS analysis; assay type: ADME, organism-based; details: in vivo, read-out: beta t1/2 (converted); summary of the method: as §2
EKVX = experiment: Growth inhibition of human EKVX cells assessed as cell growth inhibition at 10 uM incubated for 48 hrs by sulforhodamine B assay; assay type: functional; details: read-out: GI
RXF 393 = experiment: Growth inhibition of human RXF393 cells assessed as cell growth inhibition at 10 uM incubated for 48 hrs by sulforhodamine B assay; assay type: functional; details: RXF 393, 48 h, read-out: GI
MCF7 = experiment: Growth inhibition of human MCF7 cells assessed as cell growth inhibition at 10 uM incubated for 48 hrs by sulforhodamine B assay; assay type: functional; details: MCF7, 48 h, read-out: GI
[7] = Oral bioavailability in Sprague-Dawley rat at 10 mg/kg by LC-MS/MS analysis; assay type: ADME, organism-based; details: in vivo; summary of the method: as §2
SNB-75 = experiment: Growth inhibition of human SNB75 cells assessed as cell growth inhibition at 10 uM incubated for 48 hrs by sulforhodamine B assay; assay type: functional; details: SNB-75, 48 h, read-out: GI

Histone deacetylase 7 (Homo sapiens), sequence (Q8WUI4 whole entry, canonical isoform): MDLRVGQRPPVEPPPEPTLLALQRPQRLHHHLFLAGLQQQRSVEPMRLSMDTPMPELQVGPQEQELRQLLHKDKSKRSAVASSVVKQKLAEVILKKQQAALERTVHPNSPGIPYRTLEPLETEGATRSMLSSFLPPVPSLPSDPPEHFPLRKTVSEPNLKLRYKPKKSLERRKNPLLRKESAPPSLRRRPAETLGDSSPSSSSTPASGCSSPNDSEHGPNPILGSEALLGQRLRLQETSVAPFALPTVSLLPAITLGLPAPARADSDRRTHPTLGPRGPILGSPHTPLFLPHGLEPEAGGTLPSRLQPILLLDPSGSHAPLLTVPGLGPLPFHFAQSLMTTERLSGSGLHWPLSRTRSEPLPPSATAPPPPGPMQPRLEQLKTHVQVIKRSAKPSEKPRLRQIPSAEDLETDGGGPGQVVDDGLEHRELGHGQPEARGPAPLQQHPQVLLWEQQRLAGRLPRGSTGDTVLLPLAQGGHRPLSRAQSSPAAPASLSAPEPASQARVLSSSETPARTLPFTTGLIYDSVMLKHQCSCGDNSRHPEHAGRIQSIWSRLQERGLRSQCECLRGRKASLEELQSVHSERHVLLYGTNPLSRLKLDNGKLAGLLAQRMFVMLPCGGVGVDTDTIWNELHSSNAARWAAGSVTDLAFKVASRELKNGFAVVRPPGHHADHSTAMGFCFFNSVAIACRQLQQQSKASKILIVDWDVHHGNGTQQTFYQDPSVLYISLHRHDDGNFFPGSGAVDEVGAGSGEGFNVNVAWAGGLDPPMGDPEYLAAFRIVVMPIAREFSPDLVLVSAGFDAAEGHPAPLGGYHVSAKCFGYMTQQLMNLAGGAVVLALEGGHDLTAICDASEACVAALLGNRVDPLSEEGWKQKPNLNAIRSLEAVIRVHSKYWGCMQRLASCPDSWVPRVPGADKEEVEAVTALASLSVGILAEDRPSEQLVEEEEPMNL

Nc1cc(F)ccc1NC(=O)c1ccc(CNC(=O)/C=C2\NC(=O)c3ccccc32)cc1
inhibition [1]: inactive
inhibition of growth at 10 µM (HOP-92): 58.6%
IC50 (Histone deacetylase 2): 75 nM
inhibition of growth at 10 µM (PC-3): 39.4%
half-life at 1 µM [2]: 3.35 h
inhibition of growth at 10 µM (SK-MEL-5): 34.7%
inhibition of growth at 10 µM (SNB-19): 13.6%
inhibition of growth at 10 µM (IGROV-1): 22.8%
inhibition of growth at 10 µM (SF-539): 44.8%
inhibition of growth at 10 µM (HCT-15): 0.12%
Vd [3]: 0.493 L/kg
inhibition of growth at 10 µM (MOLT-4): 63%
inhibition of growth at 10 µM (HL-60(TB)): 84%
inhibition of growth at 10 µM (BT-549): 6.06%
inhibition of growth at 10 µM (NCI-H460): 26.8%
inhibition of growth at 10 µM (NCI/ADR-RES): 18%
IC50 (HL-60): 373 nM
inhibition [4]: Dose-dependent effect
AUC(0-t) [5]: 781 ng·h/mL
inhibition of growth at 10 µM (KM12): 26.9%
inhibition of growth at 10 µM (SR): 57.6%
Ratio IC50 (Homo sapiens): 10
inhibition of growth at 10 µM (COLO 205): 27.8%
inhibition of growth at 10 µM (ACHN): 15%
half-life [6]: 1.3 h
inhibition of growth at 10 µM (EKVX): 11.7%
inhibition of growth at 10 µM (RXF 393): 17.5%
inhibition of growth at 10 µM (MCF7): 35.5%
bioavailability [7]: 16%
inhibition of growth at 10 µM (SNB-75): 30.6%

Source: ChEMBL document CHEMBL4387704, “Design, synthesis and biological evaluation of novel isoindolinone derivatives as potent histone deacetylase inhibitors” (Eur J Med Chem, 2019)
